{
  "source": "ChEMBL document CHEMBL2062470",
  "about": "“Fungal bis-Naphthopyrones as Inhibitors of Botulinum Neurotoxin Serotype A” (ACS Med Chem Lett, 2012)",
  "key": {"[1]": {"target": "Botulinum neurotoxin type A (Clostridium botulinum (strain Hall / ATCC 3502 / NCTC 13319 / Type A)) (UniProt P0DPI1)", "sequence (P0DPI1 2-448 limits assumed)": "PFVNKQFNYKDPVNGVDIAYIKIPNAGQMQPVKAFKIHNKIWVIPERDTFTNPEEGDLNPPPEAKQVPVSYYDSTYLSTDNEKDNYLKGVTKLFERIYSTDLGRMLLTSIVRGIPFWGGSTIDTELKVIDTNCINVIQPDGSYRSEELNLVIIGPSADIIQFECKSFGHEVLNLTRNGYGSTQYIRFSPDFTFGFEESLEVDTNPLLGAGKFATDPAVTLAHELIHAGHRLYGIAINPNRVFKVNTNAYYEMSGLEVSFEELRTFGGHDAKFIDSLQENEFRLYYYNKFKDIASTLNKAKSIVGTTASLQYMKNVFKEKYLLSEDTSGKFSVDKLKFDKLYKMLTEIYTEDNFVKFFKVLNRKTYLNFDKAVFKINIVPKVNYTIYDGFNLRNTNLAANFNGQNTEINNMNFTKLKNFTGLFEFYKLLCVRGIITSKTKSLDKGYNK", "assay": "Inhibition of Clostridium botulinum Hall BoNT/A-mediated paralysis in CD1 mouse phrenic nerve hemidiaphragm assessed as time required to 50% loss of twitch tension at 20 uM measured upto 5 hrs (reference value: 62 mins)"}, "[2]": {"target": "Botulinum neurotoxin type A (Clostridium botulinum (strain Hall / ATCC 3502 / NCTC 13319 / Type A)) (UniProt P0DPI1)", "assay": "Inhibition of Clostridium botulinum Hall BoNT/A protease activity using Ac-SNKTRIDEANQRATKML-NH2 as substrate at 100 uM after 5 mins by RP-HPLC analysis", "method_in_brief": "(§1)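 HPLC-based BoNT/A protease assay; single-point percent inhibition of protease activity at 100 or 20 μM compound.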"}, "[3]": {"target": "Botulinum neurotoxin type A (Clostridium botulinum (strain Hall / ATCC 3502 / NCTC 13319 / Type A), UniProt P0DPI1)", "sequence (P0DPI1 2-448 limits assumed)": "as above", "assay": "Inhibition of Clostridium botulinum Hall BoNT/A protease activity using Ac-SNKTRIDEANQRATKML-NH2 as substrate after 5 mins by RP-HPLC analysis", "method_in_brief": "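HPLC-based BoNT/A protease assay; percent inhibition measured at nine compound concentrations, with IC50 derived by curve fitting.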"}, "[4]": {"target": "Botulinum neurotoxin type A (Clostridium botulinum (strain Hall / ATCC 3502 / NCTC 13319 / Type A)) (UniProt P0DPI1)", "assay": "Inhibition of Clostridium botulinum Hall BoNT/A-mediated paralysis in CD1 mouse phrenic nerve hemidiaphragm assessed as time required to 50% loss of twitch tension at 2 uM measured upto 5 hrs (reference value: 62 mins)"}, "[5]": {"target": "Botulinum neurotoxin type A (Clostridium botulinum (strain Hall / ATCC 3502 / NCTC 13319 / Type A)) (UniProt P0DPI1)", "assay": "Inhibition of Clostridium botulinum Hall BoNT/A protease activity using Ac-SNKTRIDEANQRATKML-NH2 as substrate at 20 uM after 5 mins by RP-HPLC analysis", "method_in_brief": "as §1"}},
  "data": [
    {"smiles": "CCOc1ccc(C(Nc2cccnc2)c2cc(Cl)c3cccnc3c2O)cc1", "note": "(racemic)", "values": [
      {"measurement": "TIME", "setting": "[1]", "result": 5, "unit": "h"},
      {"measurement": "inhibition", "setting": "[2]", "result": 98, "unit": "%"},
      {"measurement": "IC50", "setting": "[3]", "result": 2.1, "unit": "µM"},
      {"measurement": "TIME", "setting": "[4]", "result": 5, "unit": "h"},
      {"measurement": "inhibition", "setting": "[5]", "result": 96.2, "unit": "%"}
    ]},
    {"smiles": "COC(=O)[C@]12Oc3ccc(-c4ccc5c(c4O)C(=O)C4=C(O)C[C@@H](C)[C@H](O)[C@@]4(C(=O)OC)O5)c(O)c3C(=O)C1=C(O)C[C@@H](C)[C@@H]2O", "note": "[SECALONIC ACID A]", "values": [
      {"measurement": "TIME", "setting": "[1]", "result": 1.12, "unit": "h"},
      {"measurement": "inhibition", "setting": "[2]", "result": 64.5, "unit": "%"},
      {"measurement": "IC50", "setting": "[3]", "result": 28.6, "unit": "µM"},
      {"measurement": "inhibition", "setting": "[5]", "result": 39.1, "unit": "%"}
    ]},
    {"smiles": "CCC[C@H]1Cc2cc3c(-c4c(O)cc(O)c5c(O)c6c(cc45)C[C@H](CCC)OC6=O)c(O)cc(O)c3c(O)c2C(=O)O1", "note": "[TALARODERXINE A]", "values": [
      {"measurement": "IC50", "setting": "[3]", "result": 3.7, "unit": "µM"}
    ]},
    {"smiles": "CCC[C@H]1Cc2cc3c(-c4c(O)cc(O)c5c(O)c6c(cc45)C[C@H](CCC)OC6=O)c(O)cc(O)c3c(O)c2C(=O)O1", "note": "(single isomer, unassigned; atropisomer)", "values": [
      {"measurement": "TIME", "setting": "[1]", "result": 1.58, "unit": "h"},
      {"measurement": "inhibition", "setting": "[2]", "result": 80.3, "unit": "%"},
      {"measurement": "TIME", "setting": "[4]", "result": 2.9, "unit": "h"},
      {"measurement": "inhibition", "setting": "[5]", "result": 67, "unit": "%"}
    ]},
    {"smiles": "C[C@H]1Oc2cc3c(-c4c(O)cc(O)c5c(O)c6c(cc45)O[C@H](C)[C@@H](C)C6=O)c(O)cc(O)c3c(O)c2C(=O)[C@@H]1C", "note": "[CHAETOCHROMIN A]", "values": [
      {"measurement": "TIME", "setting": "[1]", "result": 3.13, "unit": "h"},
      {"measurement": "inhibition", "setting": "[2]", "result": 74, "unit": "%"},
      {"measurement": "IC50", "setting": "[3]", "result": 24.6, "unit": "µM"},
      {"measurement": "TIME", "setting": "[4]", "result": 1.73, "unit": "h"},
      {"measurement": "inhibition", "setting": "[5]", "result": 55, "unit": "%"}
    ]},
    {"smiles": "CCC[C@H]1Cc2cc3c(-c4c(O)cc(O)c5c(O)c6c(cc45)C[C@H](CCC)OC6=O)c(O)cc(O)c3c(O)c2C(=O)O1", "values": [
      {"measurement": "TIME", "setting": "[1]", "result": 3.28, "unit": "h"},
      {"measurement": "inhibition", "setting": "[2]", "result": 96, "unit": "%"},
      {"measurement": "TIME", "setting": "[4]", "result": 3.15, "unit": "h"},
      {"measurement": "inhibition", "setting": "[5]", "result": 85, "unit": "%"}
    ]},
    {"smiles": "CCC[C@H]1Cc2cc3c(-c4c(O)cc(O)c5c(O)c6c(cc45)C[C@H](CCC)OC6=O)c(O)cc(O)c3c(O)c2C(=O)O1", "note": "(single isomer, unassigned; atropisomer) [TALARODERXINE A]", "values": [
      {"measurement": "IC50", "setting": "[3]", "result": 10.1, "unit": "µM"}
    ]},
    {"smiles": "Cc1cc(O)c2c(c1)C(=O)c1c(c(O)cc(O)c1-c1c(O)cc(O)c3c1C(=O)c1cc(C)cc(O)c1C3=O)C2=O", "note": "[SKYRIN]", "values": [
      {"measurement": "TIME", "setting": "[1]", "result": 1.35, "unit": "h"},
      {"measurement": "inhibition", "setting": "[2]", "result": 74.3, "unit": "%"},
      {"measurement": "IC50", "setting": "[3]", "result": 31.5, "unit": "µM"},
      {"measurement": "TIME", "setting": "[4]", "result": 1.07, "unit": "h"},
      {"measurement": "inhibition", "setting": "[5]", "result": 40.3, "unit": "%"}
    ]},
    {"smiles": "CC1CC(=O)c2c(cc3c(-c4c(O)cc(O)c5c(O)c6c(cc45)OC(C)CC6=O)c(O)cc(O)c3c2O)O1", "note": "(stereo not drawn) [CEPHALOCHROMIN]", "values": [
      {"measurement": "TIME", "setting": "[1]", "result": 0.983, "unit": "h"},
      {"measurement": "inhibition", "setting": "[2]", "result": 72, "unit": "%"},
      {"measurement": "IC50", "setting": "[3]", "result": 29.2, "unit": "µM"},
      {"measurement": "inhibition", "setting": "[5]", "result": 45, "unit": "%"}
    ]}
  ]
}
